Assay results as given in ChEMBL document CHEMBL1817558, “Design, synthesis and antimicrobial activity of chiral 2-(substituted-hydroxyl)-3-(benzo[d]oxazol-5-yl)propanoic acid derivatives” (2011).
≈ marks a conversion by molar mass, not a printed value.

Legend:
Type in all cases: functional
[1] = system: Escherichia coli; assay: Antibacterial activity against Escherichia coli ATCC 11303 after 24 hrs by NCCLS M7-A6 broth dilution method; conditions: ATCC 11303, 24 h
Outline: (§1)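 Broth microdilution MIC per NCCLS. The 4 mg/mL DMSO stock was diluted in Mueller-Hinton broth with inoculum at 10^5 CFU/mL. Twofold serial dilutions gave final concentrations of 200 to 0.39 µg/mL. Incubation was 24 h at 37 °C, and cultures were streaked on plates to check clarity. MIC was the lowest concentration giving a clear well. Controls were medium-only and DMSO-only inoculated broth.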

[2] = system: Staphylococcus aureus; assay: Antibacterial activity against Staphylococcus aureus ATCC 10832 after 24 hrs by NCCLS M7-A6 broth dilution method; conditions: ATCC 10832, 24 h
Outline: (§2)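 96-well microtitre broth dilution in Mueller-Hinton broth, inoculum 10^5 CFU/mL. Compounds dissolved in DMSO at 4 mg/mL, then twofold serial dilution giving final 200 down to 0.39 µg/mL. Incubated 24 h at 37 °C. Cultures streaked on plates to check clarity; MIC taken as lowest concentration leaving the well clear. DMSO-only solvent control run at matching dilutions.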

[3] = system: Staphylococcus aureus; assay: Antibacterial activity against methicillin-resistant Staphylococcus aureus ATCC 700699 after 24 hrs by NCCLS M7-A6 broth dilution method; conditions: ATCC 700699, 24 h; outline: as §2
[4] = system: Bacillus subtilis; assay: Antibacterial activity against Bacillus subtilis ATCC 33712 after 24 hrs by NCCLS M7-A6 broth dilution method; conditions: ATCC 33712, 24 h; outline: as §1
[5] = system: Candida albicans; assay: microbe, parasite or virus in culture; conditions: ATCC 10231, 24 h

Row | SMILES | MIC [1] | MIC [2] | MIC [3] | MIC [4] | MIC [5]
1 | Cc1oc(-c2ccccc2)nc1CCCc1nc2cc(C[C@H](Oc3ccc(Cl)cc3)C(=O)O)ccc2o1 | 25 µg/mL (≈ 48.4 µM) | 6.25 µg/mL (≈ 12.1 µM) | 6.25 µg/mL (≈ 12.1 µM) | 12.5 µg/mL (≈ 24.2 µM) | > 200 µg/mL
2 | Cc1oc(-c2ccccc2)nc1CCCc1nc2cc(C[C@H](Oc3ccccc3)C(=O)O)ccc2o1 | 100 µg/mL (≈ 207 µM) | 25 µg/mL (≈ 51.8 µM) | 25 µg/mL (≈ 51.8 µM) | 25 µg/mL (≈ 51.8 µM) | > 200 µg/mL
3 | Cc1oc(-c2ccccc2)nc1CCCc1nc2cc(C[C@H](Oc3cccnc3)C(=O)O)ccc2o1 | > 200 µg/mL | 200 µg/mL (≈ 414 µM) | 200 µg/mL (≈ 414 µM) | > 200 µg/mL | > 200 µg/mL
4 | Cc1oc(-c2ccccc2)nc1CCCc1nc2cc(C[C@H](Oc3cccc4ncccc34)C(=O)O)ccc2o1 | 200 µg/mL (≈ 375 µM) | 25 µg/mL (≈ 46.9 µM) | 25 µg/mL (≈ 46.9 µM) | 50 µg/mL (≈ 93.7 µM) | > 200 µg/mL
5 | Cc1oc(-c2ccccc2)nc1CCCc1nc2cc(C[C@H](Oc3ccc(F)cc3)C(=O)O)ccc2o1 | 50 µg/mL (≈ 99.9 µM) | 12.5 µg/mL (≈ 25 µM) | 12.5 µg/mL (≈ 25 µM) | 25 µg/mL (≈ 49.9 µM) | > 200 µg/mL
6 | Cc1oc(-c2ccccc2)nc1CCCc1nc2cc(C[C@H](Oc3cccc(F)c3)C(=O)O)ccc2o1 | 50 µg/mL (≈ 99.9 µM) | 12.5 µg/mL (≈ 25 µM) | 12.5 µg/mL (≈ 25 µM) | 25 µg/mL (≈ 49.9 µM) | > 200 µg/mL
7 | Cc1oc(-c2ccccc2)nc1CCCc1nc2cc(C[C@H](Oc3cc(F)c(F)c(F)c3)C(=O)O)ccc2o1 | 25 µg/mL (≈ 46.6 µM) | 12.5 µg/mL (≈ 23.3 µM) | 6.25 µg/mL (≈ 11.6 µM) | 6.25 µg/mL (≈ 11.6 µM) | > 200 µg/mL
8 | Cc1oc(-c2ccccc2)nc1CCCc1nc2cc(C[C@H](Oc3ccc(Br)cc3)C(=O)O)ccc2o1 | 12.5 µg/mL (≈ 22.3 µM) | 3.12 µg/mL (≈ 5.56 µM) | 3.12 µg/mL (≈ 5.56 µM) | 6.25 µg/mL (≈ 11.1 µM) | > 200 µg/mL
9 | Cc1oc(-c2ccccc2)nc1CCCc1nc2cc(C[C@H](Oc3ccccc3Br)C(=O)O)ccc2o1 | 50 µg/mL (≈ 89.1 µM) | 25 µg/mL (≈ 44.5 µM) | 25 µg/mL (≈ 44.5 µM) | 50 µg/mL (≈ 89.1 µM) | > 200 µg/mL
10 | Cc1oc(-c2ccccc2)nc1CCCc1nc2cc(C[C@H](Oc3ccc(Cl)cc3Cl)C(=O)O)ccc2o1 | 6.25 µg/mL (≈ 11.3 µM) | 3.12 µg/mL (≈ 5.66 µM) | 1.56 µg/mL (≈ 2.83 µM) | 3.12 µg/mL (≈ 5.66 µM) | > 200 µg/mL
11 | Cc1oc(-c2ccccc2)nc1CCCc1nc2cc(C[C@H](Oc3cccc(I)c3)C(=O)O)ccc2o1 | 25 µg/mL (≈ 41.1 µM) | 3.12 µg/mL (≈ 5.13 µM) | 1.56 µg/mL (≈ 2.56 µM) | 12.5 µg/mL (≈ 20.5 µM) | > 200 µg/mL
12 | Cc1oc(-c2ccccc2)nc1CCCc1nc2cc(C[C@H](Oc3ccc(I)cc3)C(=O)O)ccc2o1 | 12.5 µg/mL (≈ 20.5 µM) | 1.56 µg/mL (≈ 2.56 µM) | 1.56 µg/mL (≈ 2.56 µM) | 6.25 µg/mL (≈ 10.3 µM) | > 200 µg/mL
13 | Cc1oc(-c2ccccc2)nc1CCCc1nc2cc(C[C@H](Oc3ccc(C(F)(F)F)cc3)C(=O)O)ccc2o1 | 12.5 µg/mL (≈ 22.7 µM) | 1.56 µg/mL (≈ 2.83 µM) | 1.56 µg/mL (≈ 2.83 µM) | 6.25 µg/mL (≈ 11.4 µM) | > 200 µg/mL
14 | Cc1oc(-c2ccccc2)nc1CCCc1nc2cc(C[C@H](Oc3ccc(C#N)cc3)C(=O)O)ccc2o1 | 200 µg/mL (≈ 394 µM) | 50 µg/mL (≈ 98.5 µM) | 50 µg/mL (≈ 98.5 µM) | 50 µg/mL (≈ 98.5 µM) | > 200 µg/mL
15 | CC(=O)c1ccc(O[C@@H](Cc2ccc3oc(CCCc4nc(-c5ccccc5)oc4C)nc3c2)C(=O)O)cc1 | > 200 µg/mL | 100 µg/mL (≈ 191 µM) | 100 µg/mL (≈ 191 µM) | > 200 µg/mL | > 200 µg/mL
16 | Cc1ccc(O[C@@H](Cc2ccc3oc(CCCc4nc(-c5ccccc5)oc4C)nc3c2)C(=O)O)cc1 | 50 µg/mL (≈ 101 µM) | 25 µg/mL (≈ 50.3 µM) | 12.5 µg/mL (≈ 25.2 µM) | 50 µg/mL (≈ 101 µM) | > 200 µg/mL
17 | COc1ccc(O[C@@H](Cc2ccc3oc(CCCc4nc(-c5ccccc5)oc4C)nc3c2)C(=O)O)cc1 | 100 µg/mL (≈ 195 µM) | 25 µg/mL (≈ 48.8 µM) | 25 µg/mL (≈ 48.8 µM) | 50 µg/mL (≈ 97.5 µM) | > 200 µg/mL

Row | SMILES | MIC [1] | MIC [2] | MIC [3] | MIC [4] | MIC [5]
18 | Cc1oc(-c2ccccc2)nc1CCCc1nc2cc(C[C@H](Oc3ccc(C(C)(C)C)cc3)C(=O)O)ccc2o1 | 3.12 µg/mL (≈ 5.79 µM) | 1.56 µg/mL (≈ 2.9 µM) | 1.56 µg/mL (≈ 2.9 µM) | 3.12 µg/mL (≈ 5.79 µM) | > 200 µg/mL
19 | Cc1oc(-c2ccccc2)nc1CCCc1nc2cc(C[C@H](Oc3ccc(-c4ccccc4)cc3)C(=O)O)ccc2o1 | 3.12 µg/mL (≈ 5.59 µM) | 1.56 µg/mL (≈ 2.79 µM) | 1.56 µg/mL (≈ 2.79 µM) | 3.12 µg/mL (≈ 5.59 µM) | > 200 µg/mL
20 | Cc1oc(-c2ccccc2)nc1CCCc1nc2cc(C[C@H](Oc3ccc(OCc4ccccc4)cc3)C(=O)O)ccc2o1 | 6.25 µg/mL (≈ 10.6 µM) | 1.56 µg/mL (≈ 2.65 µM) | 1.56 µg/mL (≈ 2.65 µM) | 1.56 µg/mL (≈ 2.65 µM) | > 200 µg/mL
21 | CO[C@@H](Cc1ccc2oc(CCCc3nc(-c4ccccc4)oc3C)nc2c1)C(=O)O | > 200 µg/mL | 200 µg/mL (≈ 476 µM) | 100 µg/mL (≈ 238 µM) | 200 µg/mL (≈ 476 µM) | > 200 µg/mL
22 | Cc1oc(-c2ccccc2)nc1CCCc1nc2cc(C[C@H](OC(C)C)C(=O)O)ccc2o1 | 200 µg/mL (≈ 446 µM) | 50 µg/mL (≈ 111 µM) | 50 µg/mL (≈ 111 µM) | 50 µg/mL (≈ 111 µM) | > 200 µg/mL
23 | Cc1oc(-c2ccccc2)nc1CCCc1nc2cc(C[C@@H](Oc3ccc(C(F)(F)F)cc3)C(=O)O)ccc2o1 | 25 µg/mL (≈ 45.4 µM) | 12.5 µg/mL (≈ 22.7 µM) | 6.25 µg/mL (≈ 11.4 µM) | 12.5 µg/mL (≈ 22.7 µM) | > 200 µg/mL
24 | Cc1oc(-c2ccccc2)nc1CCCc1nc2cc(C[C@@H](Oc3ccc(C(C)(C)C)cc3)C(=O)O)ccc2o1 | 25 µg/mL (≈ 46.4 µM) | 12.5 µg/mL (≈ 23.2 µM) | 12.5 µg/mL (≈ 23.2 µM) | 12.5 µg/mL (≈ 23.2 µM) | > 200 µg/mL
25 | Cc1oc(-c2ccccc2)nc1CCCc1nc2cc(C[C@@H](Oc3ccc(-c4ccccc4)cc3)C(=O)O)ccc2o1 | 12.5 µg/mL (≈ 22.4 µM) | 12.5 µg/mL (≈ 22.4 µM) | 6.25 µg/mL (≈ 11.2 µM) | 6.25 µg/mL (≈ 11.2 µM) | > 200 µg/mL
26 | Cc1oc(-c2ccccc2)nc1CCCc1nc2cc(C[C@@H](Oc3ccc(OCc4ccccc4)cc3)C(=O)O)ccc2o1 | 25 µg/mL (≈ 42.5 µM) | 25 µg/mL (≈ 42.5 µM) | 25 µg/mL (≈ 42.5 µM) | 12.5 µg/mL (≈ 21.2 µM) | > 200 µg/mL
27 | COC(=O)[C@H](Cc1ccc2oc(CCCc3nc(-c4ccccc4)oc3C)nc2c1)Oc1ccc(-c2ccccc2)cc1 | > 200 µg/mL | > 200 µg/mL | > 200 µg/mL | > 200 µg/mL | > 200 µg/mL
28 | CO/N=C(\C(=O)N[C@@H]1C(=O)N2C(C(=O)O)=C(COC(C)=O)CS[C@H]12)c1csc(N)n1 [CEFOTAXIME] | 200 µg/mL (≈ 439 µM) | 3.12 µg/mL (≈ 6.85 µM) | 3.12 µg/mL (≈ 6.85 µM) | 0.78 µg/mL (≈ 1.71 µM) | –
29 | CC(C)(O/N=C(\C(=O)N[C@@H]1C(=O)N2C(C(=O)[O-])=C(C[n+]3ccccc3)CS[C@H]12)c1csc(N)n1)C(=O)O [CEFTAZIDIME] | 200 µg/mL (≈ 366 µM) | 0.78 µg/mL (≈ 1.43 µM) | 12.5 µg/mL (≈ 22.9 µM) | 6.25 µg/mL (≈ 11.4 µM) | –
30 | CC1=C(C(=O)O)N2C(=O)[C@@H](NC(=O)[C@H](N)C3=CCC=CC3)[C@H]2SC1 [CEPHRADINE] | 25 µg/mL (≈ 71.5 µM) | 25 µg/mL (≈ 71.5 µM) | 50 µg/mL (≈ 143 µM) | 50 µg/mL (≈ 143 µM) | –
31 | CC(=O)N1CCN(c2ccc(OCC3COC(Cn4ccnc4)(c4ccc(Cl)cc4Cl)O3)cc2)CC1 (stereo not drawn) [KETOCONAZOLE] | – | – | – | – | < 0.39 µg/mL
32 | Clc1ccc(COC(Cn2ccnc2)c2ccc(Cl)cc2Cl)c(Cl)c1.O=[N+]([O-])O (stereo not drawn) [MICONAZOLE NITRATE] | – | – | – | – | 1.56 µg/mL
33 | CC1(C)S[C@@H]2[C@H](NC(=O)Cc3ccccc3)C(=O)N2[C@H]1C(=O)[O-].[Na+] [PENICILLIN G SODIUM] | 0.78 µg/mL | 3.12 µg/mL | 3.12 µg/mL | < 0.39 µg/mL | –
